Source: ChEMBL document CHEMBL3763144, “Optimization of a Novel Series of Ataxia-Telangiectasia Mutated Kinase Inhibitors as Potential Radiosensitizing Agents” (J Med Chem, 2016)

How the values were obtained:
[1] = Stability of the compound in phosphate buffered saline assessed as compound stability time at pH 5 by UPLC-MS analysis; format: physicochemical; details: buffer
[2] = Tmax in C57BL/6 mouse at 20 mg/kg, iv by UPLC-MS analysis; format: ADME, organism-based; details: in vivo
Method in brief: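 Female C57BL/6 mice (22-27 g) received a single tail-vein injection at 4 ml/kg in 5/45/50 EtOH/PPG/PBS (pH 7.4) with 10 mM HβCD and 5% DMSO. Groups were 0, 10 and 20 mg/kg. Blood was drawn retro-orbitally at 5, 15, 30 min, 1, 4, 24 and 48 h into EDTA. Plasma was precipitated with acetonitrile containing 2 uM warfarin as internal standard and quantified by UPLC/MS from the analyte/internal-standard peak-area ratio.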

Mus musculus [3] = species: Mus musculus; assay: Drug metabolism in C57BL/6 mouse assessed as 4-(5-amino-3-(pyridin-2-yl)-1H-1,2,4-triazol-1-yl)-7-methoxyquinazolin-6-ol formation by qualitative tandem mass spectrometric analysis; format: ADME, organism-based; details: in vivo
[4] = Intrinsic clearance in CD-1 mouse liver microsomes after 0.5 to 4 hrs by UPLC-MS analysis; format: ADME; details: read-out: CLH
Mus musculus [5] = species: Mus musculus; assay: Drug metabolism in C57BL/6 mouse assessed as 4-(5-amino-3-(pyridin-2-yl)-1H-1,2,4-triazol-1-yl)quinazoline-6,7,8-triol formation by qualitative tandem mass spectrometric analysis; format: ADME, organism-based; details: in vivo
Plasma [6] = assay: Stability in human plasma assessed as compound stability time by UPLC-MS analysis; format: ADME, cell-free
[7] = Stability of the compound in phosphate buffered saline assessed as compound stability time at pH 3 by UPLC-MS analysis; format: physicochemical; details: buffer
[8] = Half life in human liver microsomes by UPLC-MS analysis; format: ADME
[9] = Intrinsic clearance in human liver microsomes after 0.5 to 4 hrs by UPLC-MS analysis; format: ADME; details: read-out: CLH
Plasma [10] = assay: Stability in mouse plasma assessed as compound stability time by UPLC-MS analysis; format: ADME, cell-free
[11] = Stability of the compound in phosphate buffered saline assessed as compound stability time at pH 7.4 by UPLC-MS analysis; format: physicochemical; details: buffer
[12] = Intrinsic clearance in dog liver microsomes after 0.5 to 4 hrs by UPLC-MS analysis; format: ADME, Canis lupus familiaris; details: read-out: CLH
[13] = Cmax in C57BL/6 mouse at 20 mg/kg, iv by UPLC-MS analysis; format: ADME, organism-based; set-up: dose 20 mg/kg, route intravenous; details: in vivo
Method in brief: (§1)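 Female C57BL/6 mice, 22-27 g; single tail-vein injection at 10 or 20 mg/kg (vehicle groups at 0) in EtOH/PPG/PBS pH 7.4 5/45/50 with HβCD 10 mM and 5% DMSO, 4 ml/kg. Blood taken at 5, 15, 30 min, 1, 4, 24 h, one mouse per time point, and at 48 h. EDTA plasma mixed with acetonitrile containing warfarin internal standard; UPLC/MS quantitation by peak-area ratio.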

[14] = Half life in C57BL/6 mouse at 10 mg/kg, iv; format: ADME, organism-based; details: in vivo; method in brief: as §1
Plasma [15] = assay: Stability in rat plasma assessed as compound stability time by UPLC-MS analysis; format: ADME, cell-free
[16] = Half life in rat liver microsomes by UPLC-MS analysis; format: ADME
[17] = Half life in dog liver microsomes by UPLC-MS analysis; format: ADME, Canis lupus familiaris
[18] = Clearance in C57BL/6 mouse at 10 mg/kg, iv; format: ADME, organism-based; details: in vivo; method in brief: as §1
[19] = Half life in CD-1 mouse liver microsomes by UPLC-MS analysis; format: ADME
[20] = Permeability of the compound at 10 uM after 30 mins by PAMPA; format: ADME; details: read-out: permeability
[21] = Half life of the compound in aqueous buffer; format: physicochemical
[22] = Intrinsic clearance in rat liver microsomes after 0.5 to 4 hrs by UPLC-MS analysis; format: ADME; details: read-out: CLH
Mus musculus [23] = species: Mus musculus; assay: Drug metabolism in C57BL/6 mouse assessed as (2S,3S,4S,5R,6S)-6-(4-(5-amino-3-(pyridin-2-yl)-1H-1,2,4-triazol-1-yl)-7-methoxyquinazolin-6-yloxy)-3,4,5-trihydroxytetrahydro-2H-pyran-2-carboxylic acid formation by qualitative tandem mass spectrometric analysis; format: ADME, organism-based; details: in vivo
[24] = Half life in C57BL/6 mouse at 20 mg/kg, iv by UPLC-MS analysis; format: ADME, organism-based; details: in vivo; method in brief: as §1
Mus musculus [25] = species: Mus musculus; assay: Drug level in C57BL/6 mouse treated with 1-(6,7-Dimethoxyquinazolin-4-yl)-3-(pyridin-2-yl)-1H-1,2,4-triazol-5-amine by qualitative tandem mass spectrometric analysis; format: ADME, organism-based; details: in vivo

Row | Stability [1] [h] | CLint scaled [4] [mL/min/kg] | Stability (Plasma [6]) [h] | Stability [7] [h] | half-life [8] [h] | CLint scaled [9] [mL/min/kg] | Stability (Plasma [10]) [h] | Stability [11] [h] | CLint scaled [12] [mL/min/kg] | Cmax [13] [µM] | Stability (Plasma [15]) [h] | half-life [16] [h] | half-life [17] [h] | half-life [19] [h] | Papp at 0.5 h, 10 µM [20] [×10⁻⁶ cm/s] | CLint scaled [22] [mL/min/kg] | Drug metabolism (Mus musculus [25]) | SMILES | other results
1 | > 48 | 61.7 | > 48 | > 48 | 3.4 | 6.1 | > 48 | > 48 | 52.5 | 4 | 19 | 0.8 | 0.6 | 0.9 | 95.9 | 57.8 |  | COc1cc2ncnc(-n3nc(-c4ccccn4)nc3N)c2cc1OC | Tmax [2]: 5 min; Drug metabolism (Mus musculus [3]): metabolite_detected; Drug metabolism (Mus musculus [5]): metabolite_detected; half-life [14]: 1 h; clearance [18]: 2.67 mL/min; half-life [21]: > 48 h; Drug metabolism (Mus musculus [23]): metabolite_detected
2 | > 24 | 27.1 | > 48 | > 24 | > 4 | < 5.2 | > 48 | > 24 | < 8.3 | 9.5 | > 24 | > 4 | > 4 | 2 | 196 | < 11.7 |  | COCCOc1cc2c(-n3nc(-c4ccccn4)nc3N)ncnc2cc1OC | half-life [24]: 19 h
3 | > 48 | 22.9 | > 48 | > 48 | 1.6 | 12.9 | > 48 | > 48 | < 8.3 | 5.8 |  | > 4 | > 4 | 2.4 | 16.6 | < 11.7 |  | COCCOc1cc2ncnc(-n3nc(-c4ccccn4)nc3N)c2cc1OCCOC | 

Second part, the molecule before the results:

Row | SMILES | Stability [1] [h] | CLint scaled [4] [mL/min/kg] | Stability (Plasma [6]) [h] | Stability [7] [h] | half-life [8] [h] | CLint scaled [9] [mL/min/kg] | Stability (Plasma [10]) [h] | Stability [11] [h] | CLint scaled [12] [mL/min/kg] | Cmax [13] [µM] | Stability (Plasma [15]) [h] | half-life [16] [h] | half-life [17] [h] | half-life [19] [h] | Papp at 0.5 h, 10 µM [20] [×10⁻⁶ cm/s] | CLint scaled [22] [mL/min/kg] | Drug metabolism (Mus musculus [25]) | other results
4 | COc1cc2ncnc(-n3nc(-c4ccccn4)nc3N)c2cc1O |  |  |  |  |  |  |  |  |  |  |  |  |  |  |  |  | metabolite_detected | 
5 | Nc1nc(-c2ccccn2)nn1-c1ncnc2c(O)c(O)c(O)cc12 |  |  |  |  |  |  |  |  |  |  |  |  |  |  |  |  | metabolite_detected | 
6 | COc1cc2ncnc(-n3nc(-c4ccccn4)nc3N)c2cc1OCCCNC(=O)OC(C)C | > 24 | 329 | > 24 | > 24 | 1.1 | 18.8 | > 24 | > 24 | < 7.9 |  | > 24 | 1 | > 4 | 0.2 | 432 | 45.1 |  | 
7 | COc1cc2ncnc(-n3nc(-c4ccccn4)nc3N)c2cc1O[C@@H]1O[C@H](C(=O)O)[C@@H](O)[C@H](O)[C@H]1O |  |  |  |  |  |  |  |  |  |  |  |  |  |  |  |  | metabolite_detected | 
